Data reported in ChEMBL document CHEMBL5303300, “EUbOPEN Chemogenomics Library - Multiplex” (2023).
Values joined by “and” are separate entries in the source; they are usually repeats but may differ in a detail not shown here. Identical values can stand only once.

Test system: HEK-293T
Assay: Multiplex assay against HEK293T
Assay type: toxicity, cell-based
Details: human, number of replicates 2
Procedure, shortened: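 Tubulin, mitochondrial-mass and membrane-permeability phenotypes are per cents of healthy-nucleus cells. Cells were gated by CellPathfinder machine learning into Hoechst high-intensity objects or normal cells, normal cells into healthy, pyknosed or fragmented nuclei, and pyknosed cells into mitotic or apoptotic. Before that, live cells stained at seeding with Hoechst33342, BioTracker Green Microtubule Cytoskeleton Dye, MitoTracker Red and Annexin V Alexa Fluor 680 were imaged on a CQ1 microscope at 37°C and 5% CO2 after compound addition.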

[1] = 12 h, 1 µM, compound concentration 1 uM
[2] = 12 h, 10 µM, compound concentration 10 uM
[3] = 24 h, 1 µM, compound concentration 1 uM
[4] = 24 h, 10 µM, compound concentration 10 uM
[5] = 48 h, 1 µM, compound concentration 1 uM
[6] = 48 h, 10 µM, compound concentration 10 uM

CN[C@@H]1CC[C@@H](c2ccc(Cl)c(Cl)c2)c2ccccc21.Cl
Population Apoptotic (%) [1]: 46% and 42%
Population Fragmented Nuclei (%) [1]: 2% and 3%
Population Healthy Nuclei (%) [1]: 84%
Population Hoechst High Intensity Objects (%) [1]: 8% and 7%
Population Membrane Permeable-Phenotype (%) [1]: 3%
Population Mitochondria Different-Phenotype (%) [1]: 21% and 16%
Population Mitotic Cells (%) [1]: 53% and 57%
Population Normal (%) [1]: 91% and 92%
Population Pyknosed Nuclei (%) [1]: 12% and 11%
Population Tubulin-Different-Phenotype (%) [1]: 68% and 66%
Population Apoptotic (%) [2]: 57% and 46%
Population Fragmented Nuclei (%) [2]: 3% and 1%
Population Healthy Nuclei (%) [2]: 81% and 80%
Population Hoechst High Intensity Objects (%) [2]: 6%
Population Membrane Permeable-Phenotype (%) [2]: 1% and 3%
Population Mitochondria Different-Phenotype (%) [2]: 48% and 54%
Population Mitotic Cells (%) [2]: 42% and 53%
Population Normal (%) [2]: 93%
Population Pyknosed Nuclei (%) [2]: 15% and 17%
Population Tubulin-Different-Phenotype (%) [2]: 96%
Population Apoptotic (%) [3]: 41% and 38%
Population Fragmented Nuclei (%) [3]: 3% and 4%
Population Healthy Nuclei (%) [3]: 88%
Population Hoechst High Intensity Objects (%) [3]: 8%
Population Membrane Permeable-Phenotype (%) [3]: 3% and 2%
Population Mitochondria Different-Phenotype (%) [3]: 10%
Population Mitotic Cells (%) [3]: 58% and 61%
Population Normal (%) [3]: 91%
Population Pyknosed Nuclei (%) [3]: 8% and 7%
Population Tubulin-Different-Phenotype (%) [3]: 42% and 45%
Population Apoptotic (%) [4]: 66% and 59%
Population Fragmented Nuclei (%) [4]: 4% and 2%
Population Healthy Nuclei (%) [4]: 78% and 81%
Population Hoechst High Intensity Objects (%) [4]: 7% and 11%
Population Membrane Permeable-Phenotype (%) [4]: 2%
Population Mitochondria Different-Phenotype (%) [4]: 63% and 59%
Population Mitotic Cells (%) [4]: 33% and 40%
Population Normal (%) [4]: 92% and 88%
Population Pyknosed Nuclei (%) [4]: 16% and 15%
Population Tubulin-Different-Phenotype (%) [4]: 94%
Population Apoptotic (%) [5]: 14% and 15%
Population Fragmented Nuclei (%) [5]: 11% and 10%
Population Healthy Nuclei (%) [5]: 84% and 86%
Population Hoechst High Intensity Objects (%) [5]: 10% and 9%
Population Membrane Permeable-Phenotype (%) [5]: 4%
Population Mitochondria Different-Phenotype (%) [5]: 1%
Population Mitotic Cells (%) [5]: 85% and 84%
Population Normal (%) [5]: 89% and 90%
Population Pyknosed Nuclei (%) [5]: 3%
Population Tubulin-Different-Phenotype (%) [5]: 18% and 23%
Population Apoptotic (%) [6]: 58% and 75%
Population Fragmented Nuclei (%) [6]: 5%
Population Healthy Nuclei (%) [6]: 84% and 83%
Population Hoechst High Intensity Objects (%) [6]: 8% and 13%
Population Membrane Permeable-Phenotype (%) [6]: 2% and 3%
Population Mitochondria Different-Phenotype (%) [6]: 29% and 34%
Population Mitotic Cells (%) [6]: 41% and 24%
Population Normal (%) [6]: 91% and 86%
Population Pyknosed Nuclei (%) [6]: 9% and 11%
Population Tubulin-Different-Phenotype (%) [6]: 76% and 87%

CC1=C(C)C(=O)C(C(C)(C)CC(=O)N(CCCCSC[C@H]2O[C@@H](n3cnc4c(N)ncnc43)[C@H](O)[C@@H]2O)Cc2cccc(-c3ccc(Cl)cc3)c2)=C(C)C1=O
Population Apoptotic (%) [1]: 40% and 44%
Population Fragmented Nuclei (%) [1]: 4%
Population Healthy Nuclei (%) [1]: 89% and 86%
Population Hoechst High Intensity Objects (%) [1]: 6% and 7%
Population Membrane Permeable-Phenotype (%) [1]: 4% and 3%
Population Mitochondria Different-Phenotype (%) [1]: 10% and 11%
Population Mitotic Cells (%) [1]: 59% and 55%
Population Normal (%) [1]: 93% and 92%
Population Pyknosed Nuclei (%) [1]: 6% and 8%
Population Tubulin-Different-Phenotype (%) [1]: 71% and 70%
Total Cell Count [1]: 874 and 797
Population Apoptotic (%) [2]: 52% and 54%
Population Fragmented Nuclei (%) [2]: 2%
Population Healthy Nuclei (%) [2]: 82% and 81%
Population Hoechst High Intensity Objects (%) [2]: 7%
Population Membrane Permeable-Phenotype (%) [2]: 10% and 3%
Population Mitochondria Different-Phenotype (%) [2]: 48% and 51%
Population Mitotic Cells (%) [2]: 47% and 45%
Population Normal (%) [2]: 92%
Population Pyknosed Nuclei (%) [2]: 14% and 15%
Population Tubulin-Different-Phenotype (%) [2]: 88% and 92%
Total Cell Count [2]: 506 and 434
Population Apoptotic (%) [3]: 21% and 25%
Population Fragmented Nuclei (%) [3]: 8% and 6%
Population Healthy Nuclei (%) [3]: 87%
Population Hoechst High Intensity Objects (%) [3]: 8%
Population Membrane Permeable-Phenotype (%) [3]: 6% and 3%
Population Mitochondria Different-Phenotype (%) [3]: 2% and 5%
Population Mitotic Cells (%) [3]: 78% and 74%
Population Normal (%) [3]: 91%
Population Pyknosed Nuclei (%) [3]: 4% and 6%
Population Tubulin-Different-Phenotype (%) [3]: 50%
Total Cell Count [3]: 1418 and 1263
Population Apoptotic (%) [4]: 46% and 64%
Population Fragmented Nuclei (%) [4]: 3%
Population Healthy Nuclei (%) [4]: 81%
Population Hoechst High Intensity Objects (%) [4]: 7% and 9%
Population Membrane Permeable-Phenotype (%) [4]: 4% and 3%
Population Mitochondria Different-Phenotype (%) [4]: 62% and 59%
Population Mitotic Cells (%) [4]: 53% and 35%
Population Normal (%) [4]: 92% and 90%
Population Pyknosed Nuclei (%) [4]: 15% and 14%
Population Tubulin-Different-Phenotype (%) [4]: 88% and 93%
Total Cell Count [4]: 524 and 473
Population Apoptotic (%) [5]: 10% and 13%
Population Fragmented Nuclei (%) [5]: 24% and 15%
Population Healthy Nuclei (%) [5]: 74% and 81%
Population Hoechst High Intensity Objects (%) [5]: 10% and 9%
Population Membrane Permeable-Phenotype (%) [5]: 6% and 5%
Population Mitochondria Different-Phenotype (%) [5]: 0%
Population Mitotic Cells (%) [5]: 89% and 86%
Population Normal (%) [5]: 89% and 90%
Population Pyknosed Nuclei (%) [5]: 1% and 2%
Population Tubulin-Different-Phenotype (%) [5]: 25% and 28%
Total Cell Count [5]: 3744 and 2984
Population Apoptotic (%) [6]: 55% and 62%
Population Fragmented Nuclei (%) [6]: 4% and 5%
Population Healthy Nuclei (%) [6]: 87% and 88%
Population Hoechst High Intensity Objects (%) [6]: 6% and 10%
Population Membrane Permeable-Phenotype (%) [6]: 8% and 6%
Population Mitochondria Different-Phenotype (%) [6]: 47%
Population Mitotic Cells (%) [6]: 44% and 37%
Population Normal (%) [6]: 93% and 89%
Population Pyknosed Nuclei (%) [6]: 7% and 5%
Population Tubulin-Different-Phenotype (%) [6]: 93% and 92%
Total Cell Count [6]: 622 and 637
